Tests used:
[1] = biological target: T1, Thymidylate synthase (Lactobacillus casei) (UniProt P00469); experiment: Inactivation of thymidylate synthetase measured as k2 at 6.8 pH 30 degrees Celsius temp; details: Lacticaseibacillus casei
T1 sequence (whole entry): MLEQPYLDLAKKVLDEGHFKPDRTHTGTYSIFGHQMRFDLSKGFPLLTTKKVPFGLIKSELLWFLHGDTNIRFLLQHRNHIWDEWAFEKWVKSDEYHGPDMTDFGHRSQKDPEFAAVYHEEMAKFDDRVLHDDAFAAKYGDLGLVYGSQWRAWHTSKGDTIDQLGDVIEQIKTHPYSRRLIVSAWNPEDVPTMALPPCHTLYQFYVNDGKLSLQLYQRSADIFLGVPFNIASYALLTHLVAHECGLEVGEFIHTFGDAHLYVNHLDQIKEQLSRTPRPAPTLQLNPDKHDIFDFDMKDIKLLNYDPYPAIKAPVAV
In short: (§1)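 L. casei (methotrexate-resistant) thymidylate synthetase, activated in 50 mM 2-mercaptoethanol, then freed of thiol on Sephadex G-25 in 0.05 M phosphate pH 6.8; 0.1–0.4 μM enzyme preincubated at 30 °C with inhibitor in 6 mM potassium phosphate pH 6.8, 3 mM MgCl2, 0.12 mM EDTA. Aliquots at 0–50 s assayed 60 s with 50 μM [5-3H]dUMP; ln % activity vs time gives kobs.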

[2] = biological target: T1, Thymidylate synthase (Lactobacillus casei); experiment: Inactivation of thymidylate synthetase measured as kobs at a dose 1.0 pH 6.8, 30 degrees Centigrade; details: Lacticaseibacillus casei; in short: as §1
[3] = biological target: T1, Thymidylate synthase (Lactobacillus casei); experiment: Inactivation of thymidylate synthetase measured as kobs at a dose 3.0 pH 6.8, 30 degrees Centigrade; details: Lacticaseibacillus casei; in short: as §1
[4] = biological target: T1, Thymidylate synthase (Lactobacillus casei); experiment: Inactivation of thymidylate synthetase measured as kobs at a dose 10.0 pH 6.8, 30 degrees Centigrade; details: Lacticaseibacillus casei; in short: as §1
[5] = biological target: T1, Thymidylate synthase (Lactobacillus casei); experiment: Inactivation of thymidylate synthetase measured as kobs at a dose 30.0.0 pH 6.8, 30 degrees Centigrade; details: Lacticaseibacillus casei; in short: as §1
[6] = biological target: T1, Thymidylate synthase (Lactobacillus casei); experiment: Inactivation of thymidylate synthetase measured as kobs at 2.0 pH 30 degrees Celsius temp; details: Lacticaseibacillus casei
In short: (§2)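 Thymidylate synthetase from methotrexate-resistant Lactobacillus casei, activated by dialysis against 0.1 M potassium phosphate pH 6.8 with 50 mM mercaptoethanol, then freed of thiol on Sephadex G-25. Enzyme at 0.1–0.4 μM preincubated at 30 °C in 6 mM potassium phosphate pH 6.8, 3 mM MgCl2, 0.12 mM EDTA with inhibitor, with or without substrate for protection. Aliquots were taken over time and assayed.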

[7] = biological target: T1, Thymidylate synthase (Lactobacillus casei); experiment: Inactivation of thymidylate synthetase measured as kobs at 0.6 pH 30 degrees Celsius temp; details: Lacticaseibacillus casei; in short: as §2
[8] = biological target: T1, Thymidylate synthase (Lactobacillus casei); experiment: Substrate concentration measured for Inactivation of thymidylate synthetase at a dose 0.6, pH 6.8, 30 degrees Centigrade; details: Lacticaseibacillus casei; in short: as §2
[9] = biological target: T1, Thymidylate synthase (Lactobacillus casei); experiment: Substrate concentration measured for Inactivation of thymidylate synthetase at a dose 2.0 pH 6.8, 30 degrees Centigrade; details: Lacticaseibacillus casei; in short: as §2
[10] = biological target: T1, Thymidylate synthase (Lactobacillus casei); experiment: Inactivation of thymidylate synthetase measured as kcat at 6.8 pH 30 degrees Centigrade temp; details: Lacticaseibacillus casei; in short: as §1
[11] = biological target: T2, Thymidylate synthase (Lactobacillus casei, UniProt P00469); experiment: Inactivation of thymidylate synthetase measured asKi at 6.8 pH 30 degrees Celsius temp; parameters: species or system Lacticaseibacillus casei; in short: as §1
T2 sequence (P00469 whole entry): T1 sequence (whole entry)

[12] = biological target: T2, Thymidylate synthase; experiment: Inactivation of thymidylate synthetase measured as Ki at 6.8 pH 30 degrees Celsius temp; parameters: species or system Lacticaseibacillus casei; in short: as §1
[13] = biological target: T1, Thymidylate synthase (Lactobacillus casei); experiment: Substrate concentration measured for Inactivation of thymidylate synthetase at a dose 5.56, pH 6.8, 30 degrees Centigrade; details: Lacticaseibacillus casei; in short: as §2
[14] = biological target: T1, Thymidylate synthase (Lactobacillus casei); experiment: Inactivation of thymidylate synthetase measured as kobs at a dose 5.56, pH 6.8, 30 degrees Centigrade; details: Lacticaseibacillus casei; in short: as §2
[15] = biological target: T1, Thymidylate synthase (Lactobacillus casei); experiment: Substrate concentration measured for Inactivation of thymidylate synthetase at a dose 10.0 pH 6.8, 30 degrees Centigrade; details: Lacticaseibacillus casei; in short: as §2
[16] = biological target: T1, Thymidylate synthase (Lactobacillus casei); experiment: Inactivation of thymidylate synthetase measured as kobs at a dose 10.0, pH 6.8, 30 degrees Centigrade; details: Lacticaseibacillus casei; in short: as §2
[17] = biological target: T1, Thymidylate synthase (Lactobacillus casei); experiment: Inactivation of thymidylate synthetase measured as k2 at 7 pH 24 degrees Celsius temp; details: Lacticaseibacillus casei
[18] = biological target: T1, Thymidylate synthase (Lactobacillus casei); experiment: Inactivation of thymidylate synthetase measur as kcat at 6.8 pH 30 degrees Celsius temp; details: Lacticaseibacillus casei; in short: as §2
[19] = biological target: T1, Thymidylate synthase (Lactobacillus casei); experiment: Inactivation of thymidylate synthetase measured as k2 at 7 pH 4 degrees Celsius temp; details: Lacticaseibacillus casei

Work on `O=C1C=CC(=O)C(c2ccccc2)=C1` yielded a k2 [1] of 2600, a k obs [2] of 0.0034 s⁻¹ and a k obs [3] of 0.007 s⁻¹. For the same compound, the k obs [4] was 0.025 s⁻¹ and the k obs [5] was 0.078 s⁻¹.
With `O=C1C=CC(=O)C=C1` the k obs [6] was 0.0126 s⁻¹, the k obs [7] was 0.0025 s⁻¹ and the Substrate [8] was 0 µM. The Substrate [9] was 0 µM.
For `O=C(CBr)c1cn(C2CC(O)C(OP(=O)(O)O)O2)c(=O)[nH]c1=O` (centres undefined), the k2 [1] was 32000, the k cat [10] was 0.065 s⁻¹ and the Ki [11] was 2 µM.
Work on `O=C(CBr)c1cn([C@H]2C[C@H](O)[C@@H](COP(=O)(O)O)O2)c(=O)[nH]c1=O` yielded a k2 [1] of 600 M⁻¹ s⁻¹, a Ki [12] of 4 µM and a k cat [10] of 0.0025 s⁻¹.
For `O=C1C=CC(=O)C(c2cn([C@H]3C[C@H](O)[C@@H](CO)O3)c(=O)[nH]c2=O)=C1`, the Substrate [13] was 0 µM, the k obs [14] was 0.0029 s⁻¹ and the Substrate [15] was 0 µM. For the same compound, the k obs [16] was 0.0048 s⁻¹.
Work on `NC(=O)CI` yielded a k2 [17] of 7 M⁻¹.
`O=c1[nH]c(=O)n([C@H]2C[C@H](O)[C@@H](COP(=O)(O)O)O2)cc1[N+](=O)[O-]` [5-NITRO-DUMP] gave a k cat [18] of 0.146 s⁻¹, a k2 [1] of 300000 M⁻¹ s⁻¹ and a Ki [11] of 0.5 µM.
`CCN1C(=O)C=CC1=O` gave a k2 [19] of 13 M⁻¹.
